STAT1 blocker = inhibitors of IFN-gamma induced STAT1 signaling; NIH 3T3 STAT1-luciferase reporter, luminescence; inhibition, % at 5.5 µM; 200,000 compounds, 0.35% hits;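 active = inhibition above a set limit, the mean inhibition across all tested compounds plus 3 SD, cut at about 34% in these data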;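 note: 0% = IFN-gamma with DMSO and 100% = IFN-gamma with 300 µM nifuroxazide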
PPC-1+TRAIL kill = kills PPC-1 cancer cells in the presence of TRAIL. PPC-1 cells + TRAIL, ATPLite viability luminescence. cell killing (% activity), % at 4 µM or 5 µM. 220,000 compounds, 0.41% hits;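 active = cell killing above 50% in the first pass at 4 µM, then a duplicate retest at 5 µM averaging 50% or more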;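 note: plate controls were cells with TRAIL plus DMSO for no effect and medium-only wells lacking cells for full effect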
STAT3 inh = reduces IL-6 driven STAT3 reporter signal; inhibition, % at 5.5 µM; U3A cells, IL-6 STAT3-luciferase reporter, luminescence; host cell line lacks STAT1; AID 862; 190,000 compounds, 0.89% hits;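 active = inhibition above the mean inhibition across all screened compounds plus 3 SD, cut at about 44% in these data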;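 note: 0% = DMSO only wells and 100% = 100 µM nifuroxazide control wells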
HSP90 refold inh = blocks HSP90-mediated luciferase refolding in reticulocyte lysate; Rabbit reticulocyte lysate, luciferase refolding luminescence, 3 h; inhibition, % at 5.6 µM; 290,000 compounds, 0.91% hits; AID 1789;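 active = inhibition above the screen-wide mean plus 3 SD, computed separately per campaign, cut at about 16% in these data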;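 note: 0% = DMSO wells and 100% = 60 µM geldanamycin wells; inhibitors lower the luminescence because luciferase stays unfolded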
C8 TRAIL sens = caspase-8 TRAIL sensitization; NB7+C8 cells + TRAIL, ATPlite viability luminescence; AID 624354; inhibition (viability loss, TRAIL sensitization), % at 10 µM; 360,000 compounds, 1% hits;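 active = compounds causing at least 50% loss of cell viability in the single-dose screen, relative to plate controls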
STAT3 activator = activators of IL-6 induced STAT3 signaling; AID 871; 190,000 compounds, 0.91% hits; activation (% of control), % at 5.6 µM; U3A cells, IL-6 STAT3-luciferase reporter, luminescence; 100% = signal with IL-6 EC80 alone;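 active = activation above the screen-wide mean of compound activation plus 3 SD, cut at about 130% in these data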;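 note: 0% = background luminescence of wells with medium and substrate only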
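Test system: human U3A cells carrying STAT3-luciferase construct; control set: IL-6-only wells as 100% reference; timing: compound pre-incubation 1 h before IL-6, then 6 h stimulation at 37 °C; also added: IL-6 stimulus at 33 ng/mL final; evaluation: % activation versus median of IL-6-stimulated wells; detection: reporter luminescence signal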
An asterisk follows results filed as active; . = not tested or not shown. Rows were chosen to be rich in hits. Some 2.3% of all compounds tested hit in one or more screens of this group.

SMILES	STAT1 blocker	PPC-1+TRAIL kill	STAT3 inh	HSP90 refold inh	C8 TRAIL sens	STAT3 activator
Nc1ccccc1C#Cc1ccc([N+](=O)[O-])cc1	.	.	.	.	26	.
Cn1cnc([N+](=O)[O-])c1Sc1nc(N)nc2c1ncn2C1CC(O)C(CO)O1 (stereo not given)	.	.	.	.	72*	.
COc1ccc(-c2csc(NC(=O)C3CCN(c4ncnc5sc(C)c(C)c45)CC3)n2)cc1OC	.	.	.	.	69*	.
O=C(CCl)Nc1ccccc1Sc1ccccc1	4	12	2	7	83*	96
COc1ccc(C2=NOC(C(=O)NCc3ccc(F)cc3)C2)cc1OC (stereo not given)	-5	10	-36	3	23	134*
CCNC(=O)OCCC12CC3CC(CC(C3)C1)C2	-10	21	-8	1	0	105
CC1=NN(c2ccccc2)C(=O)/C1=C\c1c(C)[nH]n(-c2ccccc2)c1=O	-1	12	-49	0	17	144*
O=c1nc(N/N=C/c2ccccn2)cn[nH]1	-4	0	27	0	38	79
COC(=O)N/N=C\c1ccc(-c2cc(Cl)c(Cl)cc2Cl)o1	-7	5	7	-6	-15	95
C=CCNc1nc(-c2sc(NC(=O)CC)nc2C)cs1	-28	14	-37	2	0	135*
S=C1NCN(CCc2ccccc2)CN1Cc1ccccc1	.	13	.	6	-4	.
CCOC(=O)c1cc(C#N)c(SCc2ccc(C#N)cc2)nc1C	-4	.	-36	0	5	136*
CC(=O)c1ccc2c3c(cccc13)C(=O)N(CCc1ccccc1)C2=O	-36	7	-101	2	6	183*
Cn1c2ccccc2c2cc(C(=O)NNC(=O)CCl)sc21	-37	1	-25	1	18	137*
Oc1c(/C=N/c2ccccn2)sc2ccccc12	.	2	.	3	-9	.
CN=c1scc(-c2cccs2)n1/N=C/c1ccccc1O	47*	74*	107*	78*	94*	9
Cc1nc2ccccc2c2oc(C(=O)NCC3COc4ccccc4O3)cc12 (stereo not given)	19	25	30	-2	22	76
CCOc1ccc(C(=O)Nc2ccccc2NC(C)=O)cc1OCC	2	-5	5	0	-1	104
CC(=O)c1cccc(S(=O)(=O)Nc2ccc(N3CCOCC3)cc2)c1	.	.	.	-4	1	.
CCOc1cc(C(=O)N2CCN=C2SC)cc(OCC)c1OCC	-3	19	2	-2	9	101
Fc1ccc(Nc2nc(-c3cccnc3)cs2)cc1	-42	.	-64	3	6	157*
COc1ccc(-n2c(C)cc(/C=C3\C(=O)NN(c4ccccc4)C3=O)c2C)cc1	-4	28	-10	-8	12	109
O=C(N/N=C/c1cc([N+](=O)[O-])ccc1O)c1ccc2c(c1)OCCO2	-4	36	-4	1	52*	100
COc1cccc(/C=C2\CCC(C3CCCC3)C2=O)c1 (stereo not given)	.	.	.	-3	6	.
Cc1ccc(Nc2nc(CSc3nnc(-c4ccncc4)n3C)cs2)cc1	6	72*	38	5	76*	70
SMILES	STAT1 blocker	PPC-1+TRAIL kill	STAT3 inh	HSP90 refold inh	C8 TRAIL sens	STAT3 activator
CSc1ncccc1C(=O)OCC(=O)c1cc(C)n(C)c1C	.	.	.	.	25	.
COc1ccc(NC(=O)c2cc3ccc(O)cc3o/c2=N\O)cc1	.	.	.	6	74*	.
COc1ccc(C(=O)OCC(=O)NCc2ccco2)cc1OC	-3	5	-8	2	-5	110
Cc1ccc(-c2nnc(NC(=O)c3ccco3)s2)cc1	.	.	.	9	68*	.
CCC(=O)Nc1ccc(NC(=O)c2ccc3c(c2)OCO3)cc1	1	14	12	2	7	89
CCCCCc1ccc(-c2ccc(/C=C/C(=O)O)cc2)nc1	-12	44	34	14	82*	71
CC1CCN(Cc2c(C(=O)N/N=C/c3ccc(C(C)C)cc3)nnn2-c2nonc2N)CC1	.	.	.	14	18	.
C/C=C/c1ccc(OCCCNC2CCCC2)c(OC)c1	9	34	-3	-2	54*	104

Screens as filed in PubChem.
